Experimental data from the RNAGym collection of RNA variant scans (doi:10.1002/anie.201605470).

B1: Osa-1-4 twister ribozyme (parent)
chain: CCGCCUAACACUGCCAAUGCCGGUCCCAAGCCCGGAUAAAAGUGGAGGGGGCGG

Variants of: B1
Assay: self-cleavage, relative activity (ratio to wild type); higher = more cleavage; co-transcriptional
Summary of the method: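 A DNA template encoding a 54-nucleotide twister ribozyme from Oryza sativa was made so that each of the 48 positions downstream of the cleavage site carried 97 % wild-type base and 1 % of each other base. Transcription in vitro ran for 2 h at 37 °C, during which the ribozyme could cleave itself. Reverse transcription used a template-switching oligonucleotide, and the products were PCR-amplified and deep-sequenced. Each read was scored as cleaved or uncleaved by whether upstream sequence was present, and relative activity is the fraction cleaved normalised to wild type.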

Row | Variant | self-cleavage
1 | C9G U37C | 0.94
2 | A10C A8C | 0.15
3 | A10C A8G | 0.06
4 | A10C A8U | 0.04
5 | C9U G34C | 0.11
6 | C9U G34U | 0.28
7 | C9U G34A | 0.41
8 | A10C C21A | 0.04
9 | A10C C21G | 0.01
10 | A10C C21U | 0.06
11 | A8U G45C | 0.04
12 | A8U G45U | 0.08
13 | A8U G45A | 0.05
14 | C9A U12G | 0.08
15 | C9A U12A | 0.16
16 | C9A U12C | 0.1
17 | A8U G34U | 0.1
18 | A8U G34C | 0.09
19 | A8U G34A | 0.13
20 | A8U U43A | 0.09
21 | A8U U43C | 0.08
22 | A8U U43G | 0.08
23 | A8U U37C | 0.36
24 | A8U U37G | 0.54

Row | Variant | self-cleavage
25 | A8U U37A | 0.31
26 | C9A U18G | 0.31
27 | C9A U18C | 0.19
28 | C9A U18A | 0.47
29 | A10C C11A | 0.1
30 | A10C C11G | 0.04
31 | A10C C11U | 0.51
32 | C9G G30C | 0.04
33 | C9G G30A | 0.02
34 | C9G G30U | 0.04
35 | C9U G50C | 0.73
36 | C9U G50A | 0.28
37 | C9U G50U | 0.86
38 | C9U G35A | 0.53
39 | C9U G35C | 0.21
40 | C9U G35U | 0.59
41 | C9U G13C | 0.01
42 | C9U G13U | 0.01
43 | C9U G13A | 0.04
44 | A10C A46G | 0.03
45 | A10C A46C | 0.02
46 | A10C A46U | 0.02
47 | A10C C9A | 0.43
48 | A10C C9G | 0.07

Row | Variant | self-cleavage
49 | A10C C9U | 0.06
50 | C9G G53C | 0.05
51 | C9G G53U | 0.14
52 | C9G G53A | 0.48
53 | C9G G54A | 0.71
54 | C9G G54U | 0.73
55 | C9G G54C | 0.77
56 | A10C | 0.12
57 | C9U G42U | 0.04
58 | C9U G42A | 0.09
59 | C9U G42C | 0.04
60 | A10C C26U | 0.03
61 | A10C C26A | 0.03
62 | A10C C26G | 0.03
63 | A10C A38U | 0.08
64 | A10C A38C | 0.07
65 | A10C A38G | 0.08
66 | C9G G23A | 0.24
67 | C9G G23U | 0.04
68 | C9G G23C | 0.07
69 | C9U G45C | 0.03
70 | C9U G45U | 0.04
71 | C9U G45A | 0.06
72 | C9U U12A | 0.24

Row | Variant | self-cleavage
73 | C9U U12G | 0.06
74 | C9U U12C | 0.05
75 | C9G U12G | 0.11
76 | C9G U12C | 0.1
77 | C9G U12A | 0.13
78 | C9U G48U | 0.03
79 | C9U G48C | 0.04
80 | C9U G48A | 0.03
81 | C9A U37A | 0.28
82 | C9A U37C | 0.53
83 | C9A U37G | 0.53
84 | A8U G35C | 0.08
85 | A8U G35A | 0.27
86 | A8U G35U | 0.18
87 | C9U G47C | 0.02
88 | C9U G47U | 0.06
89 | C9U G47A | 0.06
90 | A8U G54U | 0.32
91 | A8U G54C | 0.13
92 | A8U G54A | 0.17
93 | A8U G48C | 0.05
94 | A8U G48A | 0.05
95 | A8U G48U | 0.04
96 | A10C A7G | 0.06

Row | Variant | self-cleavage
97 | A10C A7C | 0.04
98 | A10C A7U | 0.06
99 | C9U G49A | 0.06
100 | C9U G49C | 0.04
101 | C9U G49U | 0.05
102 | C9U G54C | 0.71
103 | C9U G54A | 0.69
104 | C9U G54U | 0.72
105 | A10C A40G | 0.04
106 | A10C A40U | 0.03
107 | A10C A40C | 0.03
108 | A10C C15A | 0.08
109 | A10C C15U | 0.04
110 | A10C C15G | 0.04
111 | A8U G53U | 0.1
112 | A8U G53A | 0.12
113 | A8U G53C | 0.05
114 | A8U G50C | 0.24
115 | A8U G50U | 0.35
116 | A8U G50A | 0.26
117 | C9G G22A | 0.15
118 | C9G G22U | 0.14
119 | C9G G22C | 0.05
120 | C9G U24C | 0.1

Row | Variant | self-cleavage
121 | C9G U24G | 0.04
122 | C9G U24A | 0.08
123 | C9A G22C | 0.03
124 | C9A G22U | 0.12
125 | C9A G22A | 0.34
126 | C9G G19U | 0.11
127 | C9G G19C | 0.06
128 | C9G G19A | 0.2
129 | A10C A28U | 0.05
130 | A10C A28C | 0.08
131 | A10C A28G | 0.03
132 | C9G G45A | 0.11
133 | C9G G45U | 0.07
134 | C9G G45C | 0.04
135 | C9U G30C | 0.03
136 | C9U G30U | 0.02
137 | C9U G30A | 0.02
138 | C9A | 0.48
139 | C9G | 0.93
140 | C9U | 0.78
141 | C9A G45C | 0.01
142 | C9A G45U | 0.03
143 | C9A G45A | 0.04
144 | C9G G47C | 0.06

Row | Variant | self-cleavage
145 | C9G G47A | 0.09
146 | C9G G47U | 0.07
147 | A8U G30C | 0.03
148 | A8U G30U | 0.02
149 | A8U G30A | 0.02
150 | C9A G50A | 0.13
151 | C9A G50U | 0.5
152 | C9A G50C | 0.38
153 | C9A G49A | 0.04
154 | C9A G49C | 0.02
155 | C9A G49U | 0.03
156 | A10C A16C | 0.09
157 | A10C A16U | 0.08
158 | A10C A16G | 0.14
159 | A8U U18C | 0.26
160 | A8U U18G | 0.56
161 | A8U U18A | 0.39
162 | C9U G23A | 0.12
163 | C9U G23C | 0.03
164 | C9U G23U | 0.03
165 | C9A G53U | 0.09
166 | C9A G53C | 0.03
167 | C9A G53A | 0.29
